Assay results published in ChEMBL document CHEMBL3864147, “Antioxidant and anti-inflammatory neolignans from the seeds of hawthorn” (Bioorg Med Chem Lett, 2016).
pIC50: −log10 of the molar value.

Legend:
[1] = Antioxidant activity assessed as DPPH radical scavenging activity incubated in dark for 30 mins; format: functional
Procedure, shortened: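 Samples (0.4 mM stock, 5–40 µL series) and DPPH (2 mM stock, 20 µL) in ethanol, made to 200 µL with ethanol; incubated 30 min in dark at 37 °C; absorbance at 517 nm. Ethanol replaced sample as blank.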

[2] = Antioxidant activity assessed as ABTS radical scavenging activity after 30 mins; format: functional
Procedure, shortened: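 ABTS radical generated by 7 mM ABTS plus 2.4 mM potassium persulfate, 12 h dark at room temperature, diluted in ethanol to OD 0.700 at 734 nm. Samples at several concentrations mixed with ABTS+ solution, 30 min at 37 °C, read at 734 nm; ethanol blank; percent scavenging calculated relative to blank.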

[3] = Antioxidant activity assessed as ferric ion reducing activity by measuring Fe2+ levels using fe3+-TPTZ at 375 ug/ml after 30 mins by FRAP assay; format: functional
Procedure, shortened: (§1)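 FRAP reagent: 300 mM acetate buffer pH 3.6, 10 mM TPTZ in 40 mM HCl, 20 mM FeCl3. Sample (3000, 1500, 750, 375 µg/mL solutions) mixed with reagent, 30 min at 37 °C, absorbance 593 nm. Values expressed as µM Fe2+ from FeSO4 calibration curve (5–450 µM).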

[4] = Antioxidant activity assessed as ferric ion reducing activity by measuring Fe2+ levels using fe3+-TPTZ at 750 ug/ml after 30 mins by FRAP assay; format: functional; procedure, shortened: as §1
[5] = Antioxidant activity assessed as ferric ion reducing activity by measuring Fe2+ levels using fe3+-TPTZ at 1500 ug/ml after 30 mins by FRAP assay; format: functional; procedure, shortened: as §1
[6] = Antioxidant activity assessed as ferric ion reducing activity by measuring Fe2+ levels using fe3+-TPTZ at 3000 ug/ml after 30 mins by FRAP assay; format: functional; procedure, shortened: as §1
[7] = Antiinflammatory activity in mouse RAW264.7 cells assessed as inhibition of LPS-induced nitric oxide production after 24 hrs by Griess assay; format: functional, cell-based; details: RAW264.7, 24 h
Procedure, shortened: (§2)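 RAW264.7 cells (5 × 10^5/mL) pre-treated with samples at 100, 50, 10 or 1 µM, then LPS (100 ng/mL) for 24 h. Nitrite in medium measured by mixing with equal volume Griess reagent (1% sulfanilamide in 5% H3PO4, 0.1% N-naphthyl-ethylenediamine), 10 min at 37 °C, absorbance 540 nm; quantified against NaNO2 standard curve; minocycline as positive control.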

[8] = Antiinflammatory activity in mouse RAW264.7 cells assessed as inhibition of LPS-induced TNFalpha production after 24 hrs by ELISA; format: functional, cell-based; details: RAW264.7, 24 h
Procedure, shortened: (§3)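 RAW264.7 cells plated at 5 × 10^5/mL, pre-treated with samples at 100, 50, 10 or 1 µM, then stimulated with LPS (100 ng/mL) for 24 h. TNF-α in the medium measured by ELISA kit per manufacturer's instructions and quantified from a standard curve; silybin as positive control.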

[9] = organism: Mus musculus; assay: Cytotoxicity against mouse RAW264.7 cells assessed as effect on cell viability at 100 uM preincubated for 1 hr followed by LPS stimulation measured after 24 hrs by MTT assay; format: toxicity, cell-based; details: raw264.7, 24 h
Procedure, shortened: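 RAW264.7 cells in DMEM with 10% FBS and penicillin/streptomycin at 37 °C, 5% CO2, seeded 5 × 10^5 cells/well; treated with samples (100 µM) 1 h, then LPS (100 ng/mL) 24 h. MTT (0.25 mg/mL) added for 4 h; formazan read at 540 nm; untreated cells as control.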

[10] = Antiinflammatory activity in mouse RAW264.7 cells assessed as inhibition of LPS-induced nitric oxide production at 1 uM after 24 hrs by Griess assay relative to control; format: functional; details: RAW264.7, 24 h; procedure, shortened: as §2
[11] = Antiinflammatory activity in mouse RAW264.7 cells assessed as inhibition of LPS-induced nitric oxide production at 10 uM after 24 hrs by Griess assay relative to control; format: functional; details: RAW264.7, 24 h; procedure, shortened: as §2
[12] = Antiinflammatory activity in mouse RAW264.7 cells assessed as inhibition of LPS-induced nitric oxide production at 50 uM after 24 hrs by Griess assay relative to control; format: functional; details: RAW264.7, 24 h; procedure, shortened: as §2
[13] = Antiinflammatory activity in mouse RAW264.7 cells assessed as inhibition of LPS-induced nitric oxide production at 100 uM after 24 hrs by Griess assay relative to control; format: functional; details: RAW264.7, 24 h; procedure, shortened: as §2
[14] = Antiinflammatory activity in mouse RAW264.7 cells assessed as inhibition of LPS-induced TNFalpha production at 1 uM after 24 hrs by ELISA relative to control; format: functional; details: RAW264.7, 24 h; procedure, shortened: as §3
[15] = Antiinflammatory activity in mouse RAW264.7 cells assessed as inhibition of LPS-induced TNFalpha production at 10 uM after 24 hrs by ELISA relative to control; format: functional; details: RAW264.7, 24 h; procedure, shortened: as §3
[16] = Antiinflammatory activity in mouse RAW264.7 cells assessed as inhibition of LPS-induced TNFalpha production at 50 uM after 24 hrs by ELISA relative to control; format: functional; details: RAW264.7, 24 h; procedure, shortened: as §3
[17] = Antiinflammatory activity in mouse RAW264.7 cells assessed as inhibition of LPS-induced TNFalpha production at 100 uM after 24 hrs by ELISA relative to control; format: functional; details: RAW264.7, 24 h; procedure, shortened: as §3

COc1cc([C@H](O)[C@@H](CO)Oc2ccc([C@@H](O)[C@@H](CO)c3ccc(O)c(OC)c3)cc2OC)ccc1O
pIC50 [1]: 4.16
pIC50 [2]: 5.36
Activity [3]: 29.1 µmol/L
Activity [4]: 42.2 µmol/L
Activity [5]: 89.9 µmol/L
Activity [6]: 132 µmol/L
pIC50 [7]: 4.30
pIC50 [8]: < 4.00
Activity [9]: Non-Toxic
inhibition at 1 µM [10]: 2.6%
inhibition at 10 µM [11]: 14.3%
inhibition at 50 µM [12]: 49.2%
inhibition at 100 µM [13]: 68.9%
inhibition at 1 µM [14]: 2.2%
inhibition at 10 µM [15]: 4.1%
inhibition at 50 µM [16]: 15.1%
inhibition at 100 µM [17]: 32.1%

CCO[C@H](c1ccc(O[C@@H](CO)[C@@H](O)c2ccc(O)c(OC)c2)c(OC)c1)[C@H](CO)c1ccc(O)c(OC)c1
pIC50 [1]: 4.25
pIC50 [2]: 5.10
Activity [3]: 33.5 µmol/L
Activity [4]: 65.1 µmol/L
Activity [5]: 108 µmol/L
Activity [6]: 135 µmol/L
pIC50 [7]: 4.12
pIC50 [8]: < 4.00
Activity [9]: Non-Toxic
inhibition at 1 µM [10]: 3.7%
inhibition at 10 µM [11]: 15.5%
inhibition at 50 µM [12]: 44.1%
inhibition at 100 µM [13]: 55.1%
inhibition at 1 µM [14]: 0.4%
inhibition at 10 µM [15]: -1.9%
inhibition at 50 µM [16]: 14.2%
inhibition at 100 µM [17]: 27.7%

COc1cc([C@H](OC)[C@@H](CO)Oc2ccc([C@@H](O)[C@H](O)CO)cc2OC)ccc1O
pIC50 [1]: 3.96
pIC50 [2]: 4.97
Activity [3]: 29.9 µmol/L
Activity [4]: 50.5 µmol/L
Activity [5]: 74.1 µmol/L
Activity [6]: 105 µmol/L
pIC50 [7]: < 4.00
pIC50 [8]: 4.12
Activity [9]: Non-Toxic
inhibition at 1 µM [10]: -1.3%
inhibition at 10 µM [11]: -0.5%
inhibition at 50 µM [12]: 3.2%
inhibition at 100 µM [13]: 7%
inhibition at 1 µM [14]: 3.1%
inhibition at 10 µM [15]: 18.9%
inhibition at 50 µM [16]: 37.2%
inhibition at 100 µM [17]: 57.7%

COc1cc([C@@H](O)[C@H](CO)Oc2c(OC)cc([C@@H](O)[C@H](O)CO)cc2OC)ccc1O
pIC50 [1]: 3.94
pIC50 [2]: 4.97
Activity [3]: 35.9 µmol/L
Activity [4]: 58.1 µmol/L
Activity [5]: 84.6 µmol/L
Activity [6]: 119 µmol/L
pIC50 [7]: < 4.00
pIC50 [8]: < 4.00
Activity [9]: Non-Toxic
inhibition at 1 µM [10]: 0.6%
inhibition at 10 µM [11]: 1.3%
inhibition at 50 µM [12]: 2.7%
inhibition at 100 µM [13]: 3.4%
inhibition at 1 µM [14]: 5.1%
inhibition at 10 µM [15]: 13.7%
inhibition at 50 µM [16]: 28.2%
inhibition at 100 µM [17]: 47%

COc1cc([C@H](O)[C@@H](CO)Oc2ccc([C@@H](O)[C@H](O)CO)cc2OC)ccc1O
pIC50 [1]: 4.08
pIC50 [2]: 5.02
Activity [3]: 9.4 µmol/L
Activity [4]: 16 µmol/L
Activity [5]: 29.4 µmol/L
Activity [6]: 55.8 µmol/L
pIC50 [7]: < 4.00
pIC50 [8]: 4.07
Activity [9]: Non-Toxic
inhibition at 1 µM [10]: -3.6%
inhibition at 10 µM [11]: 1.1%
inhibition at 50 µM [12]: 3.1%
inhibition at 100 µM [13]: 6.3%
inhibition at 1 µM [14]: 3.9%
inhibition at 10 µM [15]: 26.2%
inhibition at 50 µM [16]: 32.3%
inhibition at 100 µM [17]: 55.6%

COc1cc([C@@H](O)[C@@H](CO)Oc2ccc([C@@H](O)[C@H](O)CO)cc2OC)ccc1O
pIC50 [1]: 4.05
pIC50 [2]: 4.97
Activity [3]: 12 µmol/L
Activity [4]: 18.5 µmol/L
Activity [5]: 26 µmol/L
Activity [6]: 66.3 µmol/L
pIC50 [7]: < 4.00
pIC50 [8]: 4.03
Activity [9]: Non-Toxic
inhibition at 1 µM [10]: -1.2%
inhibition at 10 µM [11]: -2.9%
inhibition at 50 µM [12]: 2.6%
inhibition at 100 µM [13]: 4.4%
inhibition at 1 µM [14]: 2.4%
inhibition at 10 µM [15]: 21.2%
inhibition at 50 µM [16]: 30.8%
inhibition at 100 µM [17]: 52.5%

COc1cc([C@@H](O)[C@@H](CO)Oc2ccc([C@@H](OC)[C@H](O)CO)cc2OC)ccc1O
pIC50 [1]: 3.94
pIC50 [2]: 4.89
Activity [3]: 32.5 µmol/L
Activity [4]: 54.1 µmol/L
Activity [5]: 78.3 µmol/L
Activity [6]: 102 µmol/L
pIC50 [7]: < 4.00
pIC50 [8]: 4.32
Activity [9]: Non-Toxic
inhibition at 1 µM [10]: 0.3%
inhibition at 10 µM [11]: -2.2%
inhibition at 50 µM [12]: 3.8%
inhibition at 100 µM [13]: 8.2%
inhibition at 1 µM [14]: 4.5%
inhibition at 10 µM [15]: 24.5%
inhibition at 50 µM [16]: 42.4%
inhibition at 100 µM [17]: 69.3%

Cc1c(C)c2c(c(C)c1O)CCC(C)(C(=O)O)O2 (stereo not given) [TROLOX]
pIC50 [1]: 4.52
pIC50 [2]: 4.74
Activity [3]: 51.7 µmol/L
Activity [4]: 96.9 µmol/L
Activity [5]: 185 µmol/L
Activity [6]: 172 µmol/L

COc1cc(C2Oc3cc([C@H]4Oc5cc(O)cc(O)c5C(=O)[C@@H]4O)ccc3OC2CO)ccc1O (stereo not given in full) [SILIBININ]
pIC50 [8]: 4.16
inhibition at 1 µM [14]: 10.3%
inhibition at 10 µM [15]: 27%
inhibition at 50 µM [16]: 47%
inhibition at 100 µM [17]: 53.8%

CN(C)c1ccc(O)c2c1C[C@H]1C[C@H]3[C@H](N(C)C)C(O)=C(C(N)=O)C(=O)[C@@]3(O)C(O)=C1C2=O [MINOCYCLINE]
pIC50 [7]: 4.26
inhibition at 1 µM [10]: 15.6%
inhibition at 10 µM [11]: 22.7%
inhibition at 50 µM [12]: 51.8%
inhibition at 100 µM [13]: 59.7%
